# Rpn11 block = Rpn11 (human) deubiquitinase inhibition. 360,000 compounds, 0.59% hits. human 26S proteasome, Ub4-pepOG fluorescence polarization; 20S core pre-blocked with epoxomicin. O00487. inhibition, % at 20 µM;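 active = inhibition at 20 µM, scaled to each plate's controls, above about 33%, limit read from the data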
# PP1 counter = counter-screen for PP5 inhibitors: inhibitors of human PP1-alpha; P62136; purified PP1alpha, OMFP fluorescence; inhibition, % at 6.7 µM; 320,000 compounds, 0.9% hits; AID 2235;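 active = inhibition above the mean inhibition of all tested compounds plus 3 SD, computed separately for each screening campaign, cut at about 15% in these data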
# TPT1 inh = blocks Candida albicans tRNA 2'-phosphotransferase; recombinant caTPT1, FP RNA substrate dephosphorylation; inhibition, % at 5 µM; 300,000 compounds, 0.81% hits; AID 1962;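 active = inhibition above the mean of all tested compounds plus 3 SD, set per screening campaign, cut at about 24% in these data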;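 also: plate controls were DMSO alone for no effect and ferristatin control at 100 nM for full effect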
# HNF4A DNA FP = change in binding of human HNF4 alpha to DNA; activity change, % at 10 µM; 360,000 compounds, 0.3% hits; HNF4a-FITC DNA binding, fluorescence polarization, 1 h; in the data active = activity change above about 30%, passing the limit was not always enough
# Target sequence (P41235 whole entry, looked up): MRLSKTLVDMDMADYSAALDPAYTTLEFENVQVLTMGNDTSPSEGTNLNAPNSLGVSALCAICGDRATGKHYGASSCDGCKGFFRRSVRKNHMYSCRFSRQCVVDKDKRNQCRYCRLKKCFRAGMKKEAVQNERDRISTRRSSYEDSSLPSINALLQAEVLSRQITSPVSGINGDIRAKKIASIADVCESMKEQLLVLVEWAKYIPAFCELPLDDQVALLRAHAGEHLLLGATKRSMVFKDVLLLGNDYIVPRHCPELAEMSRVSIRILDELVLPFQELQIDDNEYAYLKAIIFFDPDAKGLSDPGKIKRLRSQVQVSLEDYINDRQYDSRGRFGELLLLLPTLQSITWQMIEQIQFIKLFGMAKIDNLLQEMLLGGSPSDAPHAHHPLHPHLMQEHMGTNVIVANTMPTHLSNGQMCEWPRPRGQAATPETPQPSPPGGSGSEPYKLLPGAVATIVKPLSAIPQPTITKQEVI
# CSN inh = inhibitors of human CSN-mediated cullin deneddylation. inhibition, % at 12.5 µM. 360,000 compounds, 0.38% hits. AID 651999. Q92905. Purified CSN, SCF-Nedd8-OG deneddylation, fluorescence polarization;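 active = pattern-corrected inhibition above about 35%, with an unprinted fluorescence ratio check between 0.5 and 1.5, limit read from the data, passing the limit was not always enough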;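 also: 0% = enzyme with substrate and 100% = substrate without enzyme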
#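 test system = HEK293T-derived human Csn5 enzyme | amount = 0.24 nM Csn5 enzyme, final concentration | medium = Tris/NaCl/DTT buffer, pH 7.5 | schedule = 90 min reaction at room temperature | signal = FP | evaluation = inhibition of Csn5 cleavage, % | compound dosing = single dose of 12.5 µM compound with 0.25% DMSO | probe or stimulus = 10 nM SCFSkp2-Nedd8OG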
# NadD inh = inhibitors of Staphylococcus aureus NadD. AID 602399. 360,000 compounds, 0.78% hits. inhibition, % at 20 µM. purified NadD enzyme, colorimetric absorbance read-out; in the data active = inhibition above about 26%
# TPT1 inh confirm = confirmation of Candida albicans TPT1 inhibitors. shares compounds with TPT1 inh. recombinant caTPT1, fluorescence polarization, RNase T1 coupled. inhibition, % at 5 µM. 2,400 compounds, 74% hits. AID 2149;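 active = inhibition above the primary screen limit, the mean inhibition of all tested compounds plus 3 SD, cut at about 25% in these data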
# RNase T1 counter = blocks Aspergillus oryzae RNase T1, a TPT1 counter-screen; 2,400 compounds, 83% hits; inhibition, % at 5 µM; AID 2153; shares compounds with TPT1 inh; RNase T1 cleavage, fluorescence polarization, 1536-well;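 active = inhibition above the solvent-only control well mean plus 3 SD, limit set per screening run, cut at about 23% in these data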;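 also: plate controls were DMSO wells with enzyme for no effect and wells without RNase T1 for full effect; inhibitors block cleavage so intact labeled substrate keeps polarization high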
# Target sequence (P00651 whole entry, looked up): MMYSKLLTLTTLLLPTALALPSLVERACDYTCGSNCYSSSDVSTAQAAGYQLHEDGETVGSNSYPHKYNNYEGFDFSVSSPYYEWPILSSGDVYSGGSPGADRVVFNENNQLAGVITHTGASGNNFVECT
# An asterisk follows results filed as active; . = no result given; ! = a repeat was not active. Compounds with a hit are over-represented: about 2.7% of the library has one in this group of screens.
SMILES,Rpn11 block,PP1 counter,TPT1 inh,HNF4A DNA FP,CSN inh,NadD inh,TPT1 inh confirm,RNase T1 counter
Cc1ccc2c(c1)C1C[N+](C)(CC(=O)c3ccc(Cl)cc3Cl)CCC1N2C(=O)c1ccc(F)cc1 (centres undefined),-2.6,.,.,3.2,-2.5,22.1,.,.
O=C1NC(=O)N(Cc2ccccc2)C(=O)/C1=C\c1ccco1,29.2,0.4,65.8*,0.1,27.4,10.3,16.7,22.5*
Cc1ccc(NC(=O)CCNC(=O)N2C[C@H]3C[C@@H](C2)c2cccc(=O)n2C3)c(C)c1,-2.0,-6.3,-0.5,0.8,0.1,2.3,.,.
N#CC(C#N)=Cc1ccc(O)c(O)c1,-3.4,-4.1,-1.2,-4.1,5.0,-2.0,.,.
NCC(O)c1cc(O)c(O)cc1F (centres undefined),-1.1,1.6,-0.1,-3.5,8.6,3.5,.,.
COC(=O)C1=C(c2ccc(F)cc2OCc2ccccc2)C[C@@H]2CC[C@H]1N2C(=O)N1CCC(O)CC1,-10.5,-5.3,.,-3.4,-3.8,3.5,.,.
O=C1NCN(c2ccccc2)C12CCN(C(c1ccnc3ccccc13)c1nnnn1Cc1ccccc1)CC2 (centres undefined),-1.1,.,.,-0.7,5.8,4.8,.,.
CCN(CC)CCCN=Cc1c(O)n(-c2ccccc2F)c(=O)[nH]c1=O,-3.3,-2.3,0.6,-0.1,5.0,-1.4,.,.
Cc1cc(S(N)(=O)=O)ccc1N=Cc1c(O)n(-c2ccccc2)c(=O)[nH]c1=O,1.4,-0.6,4.7,1.7,0.8,-0.3,.,.
N#CC(C#N)=Cc1ccc(-c2ccccc2F)o1,-71.4,1.5,-69.0,-0.3,13.6,-0.1,.,.
C[N+]1(CCC(C(N)=O)(c2ccccc2)c2ccccc2)CCCCC1,.,2.6,-3.9,.,.,.,.,.
Cc1cccc(-n2c(O)c(/C=C/C=Nc3ccccc3)c(=O)[nH]c2=O)c1,.,2.9,182.6*,163.4,8.1,-6.3,186.9*,172.8*
CC(C)n1c(=O)c(C=Nc2ccc(S(N)(=O)=O)cc2)c(O)n(Cc2ccco2)c1=O,27.9,-0.4,42.4*,4.9,4.6,4.0,12.4,19.7
CCn1c(O)c(/C=N/NC(=O)c2ccccc2)c(=O)n(CC)c1=S,24.7,2.4,93.6*,2.2,12.2,-3.1,26.5*,34.0*
CNS(=O)(=O)c1ccc(N=Cc2c(O)n(-c3ccccc3)c(=O)[nH]c2=O)cc1,3.2,2.8,28.0*,-0.3,6.8,-1.7,16.8,25.1*
C=CCN1C(=O)NC(=O)/C(=C/c2cccn2C)C1=O,3.7,-0.8,51.5*,0.1,-3.4,4.2,4.7,8.3
COc1cc(/C=C/c2nc3ccccc3c(=O)n2-c2ccccc2O)ccc1O,.,-1.2,25.6*,10.1,24.0,-0.7,44.8*,49.5*
O=c1c2ccccc2nc(/C=C/c2ccc(O)c(O)c2)n1-c1ccccc1,.,-2.3,46.3*,15.6,21.9,8.5,48.7*,56.7*
CC1=NN(c2ccccc2)C(=O)C1/C=C1/C(=O)NC(=O)N(c2cc(C)cc(C)c2)C1=O (centres undefined),5.7,2.8,28.7*,2.4,2.3,-0.8,31.9*,50.3*
CCCCn1c(O)c(C(CC)=NCCc2ccccc2)c(=O)[nH]c1=O,-1.0,-0.1,-1.6,0.4,-0.3,-3.3,.,.
Cc1cc(C)c(-n2c(O)c(/C=N/NC(=O)c3ccncc3)c(=O)[nH]c2=O)c(C)c1,27.3,0.9,24.1*,7.4,5.5,-1.9,28.6*,39.5*
CC(C)n1c(=O)c(C=Nc2cccc([N+](=O)[O-])c2)c(O)n(CCc2ccccc2)c1=O,15.8,-1.8,42.8*,3.3,8.2,0.3,14.0,19.1
COC(=O)C1=Nc2ccccc2/C1=C\c1c(O)n(-c2cc(OC)ccc2OC)c(=O)[nH]c1=O,15.0,-2.7,19.8,7.1,-9.4,15.7,.,.
COc1ccc2c(c1)C1(C)CCN(C)CC(C1)C2O (centres undefined),-4.1,.,.,6.5,-2.4,1.2,.,.
C=CCn1c(O)c(C=NCCN(C)C)c(=O)[nH]c1=O,16.1,0.2,30.1*,14.3,9.2,-3.9,35.0*,45.4*
SMILES,Rpn11 block,PP1 counter,TPT1 inh,HNF4A DNA FP,CSN inh,NadD inh,TPT1 inh confirm,RNase T1 counter
C=CCn1c(O)c(C=NCCN2CCNCC2)c(=O)[nH]c1=O,0.3,-6.0,4.8,2.6,-7.1,0.0,.,.
O=c1[nH]c(=S)n(Cc2ccc(F)cc2)c(O)c1C=NCCCn1ccnc1,0.8,-3.6,3.1,3.8,-1.9,-6.9,.,.
COc1ccc(-n2c(O)c(/C=C3\C=Nc4ccc(Br)cc43)c(=O)[nH]c2=O)c(OC)c1,-90.4,-2.0,39.1*,-0.5,8.1,12.5,14.5,19.3
CC(=O)O/C(=C1\CC2C3CC=C4CC(OC(C)=O)CCC4(C)C3CCC2(C)C1=O)C(F)(F)F (centres undefined),12.5,.,.,-2.7,-2.3,0.2,.,.
COC(=O)C1=C(c2ccc(F)cc2F)C[C@@H]2CC[C@H]1N2C(=O)NCCOc1ccccc1,3.1,1.1,.,3.4,1.9,-3.9,.,.
Cc1ccccc1-n1c(O)c(/C=N/c2nccs2)c(=O)[nH]c1=O,7.0,-1.7,28.2*!,2.8,-1.6,7.0,17.8,26.4*
O=C1NC(=O)N(Cc2ccccc2)C(=O)/C1=C\N1CCCc2ccccc21,20.7,4.6,28.9*,0.3,6.8,1.5,14.5,20.9
N#CC(C#N)=Cc1ccc(N2CCCC2)cc1,23.5,-0.4,62.5*,15.5,10.3,0.6,69.1*,84.4*
COC1=C(C)C(=O)O[C@]12C(=O)C(C)=C1CCCCN3[C@H]([C@@H]4C[C@H](C)C(=O)O4)CC[C@]132,5.9,-3.8,.,2.1,1.3,-1.4,.,.
C=CCN1C(=O)NC(=O)/C(=C/c2ccoc2)C1=O,-23.3,-1.2,105.6*,-2.9,16.6,5.5,9.9,17.0
COC(=O)C1=C(c2c(C)noc2C)C[C@@H]2CC[C@H]1N2C(=O)N1CCC(O)(c2ccc(Cl)cc2)CC1,-0.7,-1.9,.,0.0,-4.3,-0.3,.,.
O=c1[nH]c(=O)n(Cc2ccccc2)c(O)c1/C=C1\C=Nc2ccccc21,.,1.8,58.1*,4.5,4.5,7.2,18.1,26.8*
Cc1ccc(OP2(=O)Nc3cc(C)c(C)cc3S2)cc1 (centres undefined),1.2,.,.,0.4,6.8,7.8,.,.
Cn1c(O)c(/C=C2\C=Nc3ccc(Br)cc32)c(=O)n(C)c1=O,18.8,-2.0,28.0*,3.5,8.1,-0.9,2.7,6.1
Cc1cccc(N2C(=O)NC(=O)/C(=C\c3ccc4c(c3)CCCN4Cc3ccccc3)C2=O)c1,.,1.6,92.3*,-4.4,32.9,37.5*,151.5*,141.3*

# Screens (PubChem)
